Compounds with a hit are over-represented: about 2.3% of the library has one in this group of screens.
NPY-Y2 antag – NPY-Y2 (human) receptor antagonism; inhibition, % at 2.7 µM; NPY-Y2 expressing cells, antagonist mode; 140,000 tested, 0.99% active; P49146; in the data active means inhibition above about 17%;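 further: 0% = vehicle with agonist challenge and 100% = reference antagonist with challenge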
Target sequence (P49146 whole entry, looked up): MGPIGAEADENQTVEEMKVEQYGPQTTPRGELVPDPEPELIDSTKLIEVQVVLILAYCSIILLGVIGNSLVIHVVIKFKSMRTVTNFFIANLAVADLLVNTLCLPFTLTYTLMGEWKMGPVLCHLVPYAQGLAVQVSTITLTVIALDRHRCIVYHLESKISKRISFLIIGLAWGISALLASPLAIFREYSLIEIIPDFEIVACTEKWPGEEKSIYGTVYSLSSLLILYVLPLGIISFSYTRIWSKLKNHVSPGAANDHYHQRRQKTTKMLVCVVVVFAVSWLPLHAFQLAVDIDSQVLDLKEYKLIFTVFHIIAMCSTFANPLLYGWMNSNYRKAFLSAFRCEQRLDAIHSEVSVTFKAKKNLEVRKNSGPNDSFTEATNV
NPY Y1 blocker – NPY-Y1 (human) receptor antagonism. P25929. inhibition, % at 3.6 µM. AID 1040. HEK293-CNG Y1 cells, membrane potential fluorescence; NPY at EC95, then isoproterenol. 200,000 tested, 1% active;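 active means inhibition above the campaign mean inhibition of all tested compounds plus 3 SD, cut at about 20% in these data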;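 further: 0% = DMSO wells given NPY plus isoproterenol and 100% = isoproterenol alone without NPY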
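Benchmarks – high control isoproterenol alone, low control NPY with isoproterenol · Material – HEK293 Y1/CNG channel cell line · Times – dye 3 h, compound 60 min room temperature, stimulation 45 min · Probe or stimulus – NPY (25 nM), isoproterenol (1 µM), Ro 20-1724 (25 µM) · Evaluation – % inhibition of NPY effect · Signal – fluorescence, membrane potential probe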
NPY1 pot ag – potentiates or activates human NPY-Y1 receptor; P25929; NPY-Y1 expressing cells, potentiator/agonist activation; activation, % at 3.6 µM; 220,000 tested, 0.37% active; AID 1304; in the data active means activation above about 33%, passing the limit was not always enough;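 further: cells stimulated with NPY at EC10 then isoproterenol at EC100; 0% = low agonist plus stimulus and 100% = saturating agonist plus stimulus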
Calpain2 inh – blocks pig calpain II enzyme activity | inhibition, % at 16 µM | AID 1236 | purified calpain II, fluorogenic peptide substrate, 30 min | 220,000 tested, 0.37% active;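 active means inhibition above about 50%, limit read from the data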
TbHK1 inh – blocks Trypanosoma brucei hexokinase 1 activity. recombinant TbHK1, G6PDH-coupled NADH A340. inhibition, % at 10 µM. 220,000 tested, 0.11% active. AID 1430;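 active means inhibition of 50% or more in the single-dose primary screen; inactive means inhibition below 50%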
NPY2 pot ag – potentiates or activates human NPY-Y2 receptor. 220,000 tested, 0.45% active. activation, % at 3.6 µM. cells expressing NPY-Y2, potentiator/agonist read-out; in the data active means activation above about 27%;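 further: cells stimulated with NPY near EC25 plus isoproterenol at EC100; 0% = vehicle plus submaximal agonist and 100% = vehicle plus saturating agonist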
Starred values were filed as active, the others as inactive.

`O=C1C(c2ccccc2)SC(=Nc2ccccc2)N1S(=O)(=O)c1ccccc1` (configuration not stated) gave NPY-Y2 antag 3, NPY Y1 blocker -2, NPY1 pot ag 7, Calpain2 inh 54*, TbHK1 inh -10 and NPY2 pot ag -10.
CSc1cccc(NC(=O)C2CCN(S(=O)(=O)c3ccc(F)cc3)CC2)c1 was read as NPY-Y2 antag -1, NPY Y1 blocker -8, NPY1 pot ag 0, Calpain2 inh 21, TbHK1 inh 7 and NPY2 pot ag -11.
For c1nc(N2CCN(Cc3ccc4c(c3)OCO4)CC2)c2[nH]cnc2n1 the results were NPY-Y2 antag 5, NPY Y1 blocker 4, NPY1 pot ag 57*, Calpain2 inh -25, TbHK1 inh -6 and NPY2 pot ag 101*.
For Cc1c(O)c(CN2CCCC2)cc2c1oc(=O)c1ccccc12 the results were NPY-Y2 antag 2, NPY Y1 blocker -17, NPY1 pot ag 65*, Calpain2 inh -39, TbHK1 inh -7 and NPY2 pot ag 57*.
Cc1ccc(OCCN2CCN(c3nc(NCc4ccco4)c4ccccc4n3)CC2)cc1 was read as NPY-Y2 antag 30*, NPY Y1 blocker 34*, NPY1 pot ag -58, Calpain2 inh 4, TbHK1 inh 9 and NPY2 pot ag -7.
Screening CCCN(CCC)S(=O)(=O)c1ccc(Cl)c([N+](=O)[O-])c1 returned NPY Y1 blocker -13, NPY1 pot ag 77*, Calpain2 inh 41, TbHK1 inh -4 and NPY2 pot ag 77*.
For Cc1ccc2nc(-c3cccnc3)c(Nc3ccccc3C)n2c1 the results were NPY Y1 blocker -6, NPY1 pot ag 46*, Calpain2 inh -12, TbHK1 inh -10 and NPY2 pot ag 41*.
For CC1(C)CC1C(=O)Nc1ccc([N+](=O)[O-])cc1Br (configuration not stated) the results were NPY-Y2 antag 4, NPY Y1 blocker 4, NPY1 pot ag -14, Calpain2 inh 21, TbHK1 inh -12 and NPY2 pot ag -16.
For CC1(C)Cc2cccc(OCC(O)CN3CCN(c4ccccn4)CC3)c2O1 (configuration not stated) the results were NPY-Y2 antag 1, NPY Y1 blocker -15, NPY1 pot ag 104*, Calpain2 inh 12, TbHK1 inh -3 and NPY2 pot ag 91*.
`Cc1ccc(S(=O)(=O)N(C)C)cc1NC(=O)COC(=O)CCC(=O)c1cccs1` gave NPY Y1 blocker 1, NPY1 pot ag -4, Calpain2 inh -16, TbHK1 inh -11 and NPY2 pot ag -17.
Screening OC1CCN(Cc2cccc(Oc3ccccc3)c2)CC1 returned NPY-Y2 antag 2, NPY Y1 blocker -2, NPY1 pot ag 1, Calpain2 inh 13, TbHK1 inh -1 and NPY2 pot ag 5.
O=C(N/N=C1/CCCc2ccccc21)c1cc([N+](=O)[O-])cc([N+](=O)[O-])c1 was read as NPY Y1 blocker -1, NPY1 pot ag 9, Calpain2 inh 74*, TbHK1 inh 13 and NPY2 pot ag -7.
C/C(N)=C(/C#N)C(=O)CSc1nc2ccccc2[nH]1 was read as NPY-Y2 antag 3, NPY Y1 blocker -2, NPY1 pot ag -20, Calpain2 inh -51, TbHK1 inh -13 and NPY2 pot ag -10.
`Nc1nc(Sc2c([N+](=O)[O-])cc(C(F)(F)F)cc2[N+](=O)[O-])n[nH]1` gave NPY1 pot ag 11, Calpain2 inh 14, TbHK1 inh -16 and NPY2 pot ag 1.
Screening CN(c1cccc(NC(=O)c2ccc(C(C)(C)C)cc2)c1)S(C)(=O)=O returned NPY Y1 blocker 3, NPY1 pot ag 5, Calpain2 inh 1, TbHK1 inh -7 and NPY2 pot ag 5.
For COc1ccc(CNc2nc3c(c(=O)n(Cc4ccc(Br)cc4)c(=O)n3C)n2C)cc1 the results were NPY-Y2 antag 4, NPY Y1 blocker -2, NPY1 pot ag -32, Calpain2 inh 89*, TbHK1 inh -3 and NPY2 pot ag 10.
For OC(COCC1COc2ccccc2O1)CN1CCN(c2ccccc2)CC1 (configuration not stated) the results were NPY-Y2 antag 1, NPY Y1 blocker 0, NPY1 pot ag 29, Calpain2 inh 12, TbHK1 inh 1 and NPY2 pot ag 34*.
CCC(C)(C(=O)NC1CCCC1)N(Cc1cccs1)C(C)=O (configuration not stated) was read as NPY-Y2 antag 2, NPY Y1 blocker -3, NPY1 pot ag -16, Calpain2 inh 20, TbHK1 inh -2 and NPY2 pot ag 7.
O=C(c1ccco1)c1coc2c1cc(O)c1ccccc12 was read as NPY Y1 blocker -9, NPY1 pot ag -4, Calpain2 inh 5, TbHK1 inh -4 and NPY2 pot ag 2.
Cc1[nH]c2ccc(F)cc2c1CCN(Cc1cccnc1)C(=S)Nc1ccccc1 was read as NPY Y1 blocker -4, NPY1 pot ag 10, Calpain2 inh 22, TbHK1 inh -1 and NPY2 pot ag -3.
For CCCCNC(=O)O/N=C(\N)CS(=O)(=O)C(C)(C)C the results were NPY1 pot ag 3, Calpain2 inh -13, TbHK1 inh -10 and NPY2 pot ag -2.
Brc1ccccc1OCCOCCOc1cccc2cccnc12 was read as NPY-Y2 antag 7, NPY Y1 blocker 8, NPY1 pot ag -16, Calpain2 inh 6, TbHK1 inh -8 and NPY2 pot ag -29.
O=C(COc1ccc2ccccc2c1)Nc1ccc2c3c(cccc13)CC2 was read as NPY-Y2 antag 21*, NPY Y1 blocker 10, NPY1 pot ag -3, Calpain2 inh -5, TbHK1 inh 9 and NPY2 pot ag 5.
Screening COc1ccc([C@H]2C=C(C(=O)O)O[C@@H](OCCCCO)C2)cc1 returned Calpain2 inh -23 and TbHK1 inh -13.
For C=C(C)COc1ccc(-c2[nH]ncc2Oc2cccc(OC)c2)c(O)c1 the results were NPY-Y2 antag 1, NPY Y1 blocker -3, NPY1 pot ag 0, Calpain2 inh 57*, TbHK1 inh 18 and NPY2 pot ag 5.
For CCOC(=O)CN(C(=O)CSc1nnc(COc2ccc(OC)cc2)n1C)c1ccccc1 the results were NPY-Y2 antag 0, NPY Y1 blocker -14, NPY1 pot ag 112*, Calpain2 inh 0, TbHK1 inh -5 and NPY2 pot ag 103*.
`Nc1nc(=S)c2ncn(C3CCCC3)c2[nH]1` gave NPY1 pot ag 13, Calpain2 inh 9, TbHK1 inh -76 and NPY2 pot ag -3.

Source: PubChem
